HNF4A DNA FP – change in binding of human HNF4A to DNA, primary screen, biochemical, fluorescence polarization, FITC-DNA. Hepatocyte nuclear factor 4-alpha (Homo sapiens), P41235. 1 h. activity change, % at 10 µM. 360,000 tested, 0.3% active. AID 1224865, 2016; in the data active means activity change above about 30%, passing the limit was not always enough
Target sequence (P41235 whole entry, looked up): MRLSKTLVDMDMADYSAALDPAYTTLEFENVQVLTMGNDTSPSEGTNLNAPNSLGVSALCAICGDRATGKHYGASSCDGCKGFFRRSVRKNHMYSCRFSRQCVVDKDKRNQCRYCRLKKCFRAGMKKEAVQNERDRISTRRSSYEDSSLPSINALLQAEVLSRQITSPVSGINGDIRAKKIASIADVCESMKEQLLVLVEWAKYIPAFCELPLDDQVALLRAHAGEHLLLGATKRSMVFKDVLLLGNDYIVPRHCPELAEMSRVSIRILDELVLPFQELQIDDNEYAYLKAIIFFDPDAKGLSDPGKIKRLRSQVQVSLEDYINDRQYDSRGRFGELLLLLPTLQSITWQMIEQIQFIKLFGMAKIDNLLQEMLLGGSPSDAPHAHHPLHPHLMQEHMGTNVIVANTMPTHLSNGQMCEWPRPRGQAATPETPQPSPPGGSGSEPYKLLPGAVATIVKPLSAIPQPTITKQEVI
CSN deneddyl inh – inhibitors of CSN-mediated cullin deneddylation, primary screen, biochemical, fluorescence polarization, uHTS; 360,000 tested, 0.38% active; Purified CSN, SCF-Nedd8-OG deneddylation; inhibition, % at 12.5 µM;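 active means pattern-corrected inhibition above about 35%, with an unprinted fluorescence ratio check between 0.5 and 1.5, limit read from the data, passing the limit was not always enough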;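 further: 0% = enzyme with substrate and 100% = substrate without enzyme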
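Material: purified human Csn5 enzyme expressed in HEK293T cells / Medium: Tris buffer pH 7.5, NaCl, DTT, Tween-20, trehalose, ovalbumin / Compound dosing: 12.5 µM single point / Schedule: 90 min incubation of compound, enzyme and substrate at room temperature / Signal: fluorescence polarization of the substrate / Control set: no-enzyme wells high, enzyme-with-substrate wells low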
TPT1 inh – Candida albicans TPT1 enzyme inhibitors, primary screen, biochemical, fluorescence polarization | 300,000 tested, 0.81% active | recombinant caTPT1, FP RNA substrate dephosphorylation | inhibition, % at 5 µM;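 active means inhibition above the mean of all tested compounds plus 3 SD, set per screening campaign, cut at about 24% in these data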;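 further: plate controls were DMSO alone for no effect and ferristatin control at 100 nM for full effect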
Rpn11 inh – Rpn11 (PSMD14) deubiquitinase inhibitors, primary screen, biochemical, fluorescence polarization, uHTS; calls only at 20 µM; human 26S proteasome, Ub4-pepOG fluorescence polarization; 20S core pre-blocked with epoxomicin; 360,000 tested, 0.59% active; AID 588493, 2011;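 active means inhibition at 20 µM, scaled to each plate's controls, above about 33%, limit read from the data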
TPT1 inh confirm – Candida albicans TPT1 inhibitors, confirmation, biochemical, fluorescence polarization, triplicate. AID 2149, 2009. recombinant caTPT1, RNase T1 coupled. inhibition, % at 5 µM. shares compounds with TPT1 inh. 2,400 tested, 74% active;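 active means inhibition above the primary screen limit, the mean inhibition of all tested compounds plus 3 SD, cut at about 25% in these data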
RNase T1 inh – RNase T1 inhibitors, counter-screen for TPT1 inhibitor project, biochemical, fluorescence polarization; shares compounds with TPT1 inh; RNase T1 cleavage, 1536-well; inhibition, % at 5 µM; 2,400 tested, 83% active;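 active means inhibition above the solvent-only control well mean plus 3 SD, limit set per screening run, cut at about 23% in these data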;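 further: plate controls were DMSO wells with enzyme for no effect and wells without RNase T1 for full effect; inhibitors block cleavage so intact labeled substrate keeps polarization high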
Target sequence (P00651 whole entry, looked up): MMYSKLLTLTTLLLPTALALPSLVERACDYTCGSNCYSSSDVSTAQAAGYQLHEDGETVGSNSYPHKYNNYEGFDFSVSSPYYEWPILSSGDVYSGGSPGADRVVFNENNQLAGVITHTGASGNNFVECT
The depositor's hits bear a star; i = inactive; . = no result given; + = active, no number. Sampled rows, rich in hits. Any-hit rate of the full collection: about 1.5%.

SMILES | HNF4A DNA FP | CSN deneddyl inh | TPT1 inh | Rpn11 inh | TPT1 inh confirm | RNase T1 inh
CCNc1ccc(Br)cc(C(=O)/C=C/c2c(Cl)cccc2Cl)c1=O | 3 | 37* | 70* | + | 75* | 84*
O=[N+]([O-])c1ccc(Nc2ccccc2)c2nonc12 | 23 | 15 | 25* | i | 35* | 50*
COc1ccc(OC)c(/C=C2\Oc3cc(OCC(=O)N4CCC[C@H]4C(=O)O)ccc3C2=O)c1 | 1 | 7 | 16 | i | . | .
COc1ccc(CCNC(=O)CSc2nnc(C(C)N(C)C)n2Cc2ccccc2)cc1OC (centres undefined) | 2 | -4 | 100* | i | -1 | 3
CC1CCc2cccc3c2N1c1cc(C#N)c(C#N)cc1O3 (centres undefined) | 2 | 8 | 26* | i | 22 | 31*
COC(=O)Cc1cc(C)cc2c(=O)cc(-c3ccoc3)oc12 | 91 | 12 | 34* | . | 53* | 66*
CSC1=NSC2=NC(=O)/C(=C/c3coc4ccc(O)cc4c3=O)C(=N)N12 | 103 | 125 | 70* | . | 116* | 113*
Cc1ccn2c(NC3CCCCC3)c(-c3cccc(SC4CCCCC4)c3)nc2c1 | 11 | 5 | . | i | . | .
O=C1c2cccc3c(N4CCCCC4)ccc(c23)C(=O)N1c1ccccc1O | -7 | -70 | 72* | . | 39* | 50*
COCCNc1nc(-c2ccc(OC)cc2)c(-c2ccc(OC)cc2)s1 | -4 | -5 | -4 | i | . | .
O=[N+]([O-])c1ccc(N2CCN(Cc3ccccc3)CC2)c2c1no[n+]2[O-] | -12 | -6 | . | i | . | .
CC(C)C(C(=O)O)N1C(=O)/C(=C/c2cccn2C)SC1=S (centres undefined) | 88* | 66* | 106* | . | 125* | 134*
CCOC(=O)Cc1cc(=O)n(-c2nc3ccccc3s2)[nH]1 | 9 | 13 | 28* | i | 14 | 24*
CCOc1cc(/C=C2\N=C(SC(C)C(N)=O)N(c3ccc(OC(F)F)cc3)C2=O)ccc1O (centres undefined) | 130 | 104 | 101* | . | 117* | 113*
O=C(COC(=O)c1n[nH]c(=O)c2ccccc12)Nc1cccc(S(=O)(=O)N2CCOCC2)c1 | 1 | 0 | . | i | . | .
N#CC1=C(N)OC2=C(CC/C2=C\c2ccccc2)C1c1ccccc1 (centres undefined) | 20 | 35 | 83* | . | 85* | 88*
CC1(C(=O)Nc2ccc3c(c2)OCCO3)CSCC(=O)N1CCCn1ccnc1 (centres undefined) | -2 | 1 | . | . | . | .
C[C@@H]1CN([C@@H](C)CO)C(=O)CCCn2nncc2CO[C@H]1CN(C)Cc1ccccc1C(F)(F)F | -1 | 4 | . | i | . | .
CCN(CC)CCCNc1nc(CN2CCOCC2)nc2sc3c(c12)CCC3 | -5 | -10 | 35* | i | 8 | 9
CCCC(C(=O)O)N1C(=O)/C(=C/c2cccn2C)SC1=S (centres undefined) | 115 | 89* | 107* | . | 121* | 127*
COc1ccccc1NS(=O)(=O)c1cc([N+](=O)[O-])ccc1N/N=C/c1c(C)[nH]c2ccccc12 | 57* | 26 | 101* | . | 104* | 107*
O=C(O)CCCNc1cc(N2CCC3(CC2)OCCO3)c2noc3c2c1C(=O)c1ccccc1-3 | . | . | -15 | . | . | .
O=C(O)CCCNc1cc(N2CCN(C(=O)c3ccco3)CC2)c2noc3c2c1C(=O)c1ccccc1-3 | 12 | 19 | 96* | . | 170* | 141*
N/C(=N\OC(=O)c1ccccc1F)c1cccc([N+](=O)[O-])c1 | -1 | 1 | -3 | i | . | .
Oc1cccc(Nc2nc(O)c(/C=C3\C=Nc4ccccc43)s2)c1 | 150 | 118 | 77* | . | 130* | 130*
SMILES | HNF4A DNA FP | CSN deneddyl inh | TPT1 inh | Rpn11 inh | TPT1 inh confirm | RNase T1 inh
COc1ccc(/C=C/C=C2\N=C(SC)SC2=O)cc1 | 5 | 11 | 43* | i | 46* | 56*
COc1cc(OC)c(OC)cc1/C=C1/Cc2ccccc2C1=O | -48 | 10 | -5 | i | . | .
COc1ccc(-n2cc([N+](=O)[O-])c(=O)c3ccc(Cl)cc32)cc1 | 4 | -1 | 0 | i | . | .
Oc1sc(C=Nc2ccc(F)cc2)c2ccccc12 | 36* | 12 | 128* | . | 110* | 109*
Cc1sc2nc(CSCC(=O)N(C)c3ccccc3)[nH]c(=O)c2c1C | 20 | 6 | 18 | i | . | .
COc1ccc(N=Cc2c(O)ccc3ccccc23)cc1 | 72* | 51* | 112* | . | 90* | 110*
CCC1C/C(=C/c2ccco2)C(=O)/C(=C/c2ccco2)C1 (centres undefined) | . | . | 68* | . | 75* | 80*
NNc1nc2c(-c3ccc(Cl)cc3)nnn2c2ccccc12 | 39* | 27 | 39* | . | 23 | 29*
COc1cc(OC)c(OC)cc1/C=C/C(=O)c1ccc(NS(=O)(=O)c2ccc(C)cc2)cc1 | 35 | 32 | 78* | . | 86* | 95*
CC1=CC2=NC(=O)/C(=C\c3cc(C)n(-c4cccc(Cl)c4)c3C)C(=N)N2O1 | 4 | 1 | 0 | i | . | .
CCN(CC)c1ccc(/C=C(\C#N)c2ccccn2)cc1 | 89* | 35 | 135* | . | 124* | 129*
N#Cc1c(SCC(=O)Nc2cccc(F)c2)sc2c(O)cc(=O)[nH]c12 | -16 | 9 | 6 | i | . | .
COCCN(C(=O)COC(=O)Cc1ccc(Cl)cc1)c1c(N)n(Cc2ccccc2)c(=O)[nH]c1=O | 0 | 1 | . | i | . | .
Cc1ccc(NC(=O)N/C=C/c2ccco2)cc1C | 7 | 9 | 24* | . | 61* | 73*
CC1=CCC2C(=O)N(c3cccc(C(=O)Nc4ccccc4Cl)c3)C(=O)C2C1 (centres undefined) | 0 | -1 | -3 | i | . | .
O=C(COc1ccc2ccccc2c1)Nc1nccs1 | 5 | -2 | 28* | i | 4 | 10
CN1CCN(S(=O)(=O)c2cccc(C(=O)Nc3sc4c(c3-c3nc5ccccc5[nH]3)CCCC4)c2)CC1 | 0 | 3 | 33* | i | 35* | 48*
Cc1ccc(Nc2nc3ccccc3s2)cc1 | -3 | -9 | -1 | i | . | .
Cn1cc(/C=C/C(=O)c2ccccc2)c2ccccc21 | 16 | 1 | 34* | i | 38* | 45*
